Measured values as given in ChEMBL document CHEMBL4422682, “Synthesis and urease inhibitory potential of benzophenone sulfonamide hybrid in vitro and in silico” (Bioorg Med Chem, 2019).
pIC50: −log10 of the molar value.

Molecular target: T1, Bacterial urease (Bacteria, UniProt Q03282+Q03283+Q03284)
T1 sequence (Q03282 whole entry): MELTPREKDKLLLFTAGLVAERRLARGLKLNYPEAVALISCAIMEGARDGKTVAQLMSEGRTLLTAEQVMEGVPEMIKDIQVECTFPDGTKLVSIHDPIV
T1 sequence (Q03283 whole entry): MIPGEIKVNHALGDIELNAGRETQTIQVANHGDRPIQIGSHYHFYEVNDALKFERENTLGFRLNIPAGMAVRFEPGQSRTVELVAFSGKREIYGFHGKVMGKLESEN
T1 sequence (Q03284 whole entry): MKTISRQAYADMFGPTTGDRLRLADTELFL
Assay: (§1) Inhibition of bacterial urease using urea as substrate preincubated for 15 mins followed by substrate addition […]; call rule not given here
Type: protein-complex assay
Summary of the method: (§2)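 Compounds preincubated with urease (1 U/well) for 15 min at 30 °C. Urea (100 mM, as added) introduced and incubation continued at 30 °C. Ammonia formed was detected by the Weatherburn phenol-hypochlorite method: alkaline reagent (0.5% w/v NaOH, 0.1% NaOCl) and phenol reagent (1% w/v phenol, 0.005% w/v nitroprusside) were added, then 50 min at 30 °C. Absorbance read at 630 nm on a plate reader.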

Structure (SMILES)	IC50
O=S(=O)(NN=C(c1ccccc1)c1ccccc1)c1cc(Cl)c(Cl)cc1Cl	Not Active
COc1ccc(S(=O)(=O)NN=C(c2ccccc2)c2ccccc2)cc1	Not Active
O=[N+]([O-])c1cccc(S(=O)(=O)NN=C(c2ccccc2)c2ccccc2)c1Cl	Not Active
COc1ccc(S(=O)(=O)NN=C(c2ccccc2)c2ccccc2)c(OC)c1	Not Active
O=S(=O)(NN=C(c1ccccc1)c1ccccc1)c1ccccc1Cl	Not Active
O=[N+]([O-])c1cccc(S(=O)(=O)NN=C(c2ccccc2)c2ccccc2)c1	Not Active
O=S(=O)(NN=C(c1ccccc1)c1ccccc1)c1ccc(Cl)cc1Cl	Not Active
Cc1cc(S(=O)(=O)NN=C(c2ccccc2)c2ccccc2)c(C)cc1Cl	Not Active
O=S(=O)(NN=C(c1ccccc1)c1ccccc1)c1ccc2ccccc2c1	Not Active
CCCCS(=O)(=O)NN=C(c1ccccc1)c1ccccc1	Not Active
O=[N+]([O-])c1ccccc1S(=O)(=O)NN=C(c1ccccc1)c1ccccc1	Not Active
O=[N+]([O-])c1cc(S(=O)(=O)NN=C(c2ccccc2)c2ccccc2)ccc1Cl	Not Active
O=[N+]([O-])c1ccc(S(=O)(=O)NN=C(c2ccccc2)c2ccccc2)cc1	Not Active
O=S(=O)(NN=C(c1ccccc1)c1ccccc1)c1ccccc1	Not Active

Molecular target: Bacterial urease (Bacteria, UniProt Q03284)
Assay: as §1
Type: protein-complex assay
Summary of the method: as §2

Structure (SMILES)	pIC50
O=S(=O)(N/N=C(\c1ccccc1)c1ccc(O)cc1)c1cc(Cl)cc(Cl)c1O	5.30
O=S(=O)(N/N=C(\c1ccccc1)c1ccc(O)cc1)c1ccccc1Cl	4.77
COc1ccc(S(=O)(=O)N/N=C(\c2ccccc2)c2ccc(O)cc2)cc1	4.84
CN(C)c1cccc2c(S(=O)(=O)NN=C(c3ccccc3)c3ccccc3)cccc12	4.14
O=[N+]([O-])c1cccc(S(=O)(=O)N/N=C(\c2ccccc2)c2ccc(O)cc2)c1	4.86
O=S(=O)(CCCl)N/N=C(\c1ccccc1)c1ccc(O)cc1	4.26
O=[N+]([O-])c1ccc(S(=O)(=O)NN=C(c2ccccc2)c2ccccc2)c([N+](=O)[O-])c1	4.16
O=S(=O)(N/N=C(\c1ccccc1)c1ccc(O)cc1)c1ccc(Cl)cc1Cl	4.74
CS(=O)(=O)N/N=C(\c1ccccc1)c1ccc(O)cc1	4.36
O=S(=O)(NN=C(c1ccccc1)c1ccccc1)c1cc(Cl)cc(Cl)c1O	4.14
O=S(=O)(NN=C(c1ccccc1)c1ccccc1)c1ccc(Cl)cc1	4.18
CC(=O)NO [ACETOHYDROXAMIC ACID]	4.53
Cc1ccc([N+](=O)[O-])cc1S(=O)(=O)NN=C(c1ccccc1)c1ccccc1	4.16
O=S(=O)(N/N=C(\c1ccccc1)c1ccc(O)cc1)c1ccccc1	4.79
O=S(=O)(N/N=C(\c1ccccc1)c1ccc(O)cc1)c1cc(Cl)ccc1Cl	4.51
O=S(=O)(N/N=C(\c1ccccc1)c1ccc(O)cc1)c1cc(Cl)c(Cl)cc1Cl	4.24
CN(C)c1cccc2c(S(=O)(=O)N/N=C(\c3ccccc3)c3ccc(O)cc3)cccc12	5.24
O=[N+]([O-])c1ccc(S(=O)(=O)N/N=C(\c2ccccc2)c2ccc(O)cc2)cc1	5.41

Molecular target: T2, Urease (Canavalia ensiformis, UniProt P07374)
Assay: Inhibition of jack bean urease using urea as substrate preincubated for 15 mins followed by substrate addition and measured after 10 mins by ELISA
Summary of the method: as §2

T2 sequence (P07374 whole entry): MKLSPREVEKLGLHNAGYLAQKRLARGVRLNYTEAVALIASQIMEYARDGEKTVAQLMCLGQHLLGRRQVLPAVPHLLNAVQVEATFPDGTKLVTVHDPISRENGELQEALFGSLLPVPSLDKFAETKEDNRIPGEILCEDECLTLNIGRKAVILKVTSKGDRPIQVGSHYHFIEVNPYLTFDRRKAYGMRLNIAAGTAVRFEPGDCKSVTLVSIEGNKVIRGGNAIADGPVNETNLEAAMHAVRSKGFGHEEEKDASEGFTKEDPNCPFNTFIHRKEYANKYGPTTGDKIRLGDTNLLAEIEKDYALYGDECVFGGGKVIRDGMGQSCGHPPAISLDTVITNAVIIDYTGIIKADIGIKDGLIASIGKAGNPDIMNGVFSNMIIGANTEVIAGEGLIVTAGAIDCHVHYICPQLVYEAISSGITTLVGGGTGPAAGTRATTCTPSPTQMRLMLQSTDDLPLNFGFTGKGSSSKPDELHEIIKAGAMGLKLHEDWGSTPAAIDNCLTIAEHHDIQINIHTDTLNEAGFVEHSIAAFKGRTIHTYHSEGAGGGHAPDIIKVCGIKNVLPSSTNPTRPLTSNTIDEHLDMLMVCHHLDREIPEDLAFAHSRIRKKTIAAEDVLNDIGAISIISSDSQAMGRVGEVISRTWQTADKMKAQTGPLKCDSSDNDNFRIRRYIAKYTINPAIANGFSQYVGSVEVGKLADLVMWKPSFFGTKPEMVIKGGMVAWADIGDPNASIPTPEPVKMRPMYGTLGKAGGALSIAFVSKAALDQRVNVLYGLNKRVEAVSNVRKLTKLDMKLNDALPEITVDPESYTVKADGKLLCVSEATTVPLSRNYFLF

Structure (SMILES)	pIC50
O=[N+]([O-])c1ccc(NC(=S)N/N=C(\c2ccccc2)c2ccc(O)cc2)cc1	4.58
Oc1ccc(/C(=N/NC(=S)Nc2cccc(Br)c2)c2ccccc2)cc1	5.06
CC(=O)Nc1ccc(S(=O)(=O)Nc2ccc(Br)cc2)cc1	4.21

Molecular target: T2, Urease
Assay: Inhibition of jack bean urease assessed as reduction in ammonia production using urea as substrate after 30 mins by indophenol method
Summary of the method: as §2

Structure (SMILES)	pIC50
NS(=O)(=O)c1ccc(CCNC=C2C(=O)NC(=S)NC2=O)cc1	4.94

Molecular target: Bacterial urease (Bacteria) (UniProt Q03282+Q03283+Q03284)
Assay: Potency index, ratio of acetohydroxamic acid IC50 to test compound IC50 for bacterial urease
Type: protein-complex assay
Summary of the method: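 Spectrophotometric urease inhibition assay underlying the IC50s in the ratio, for test compounds and acetohydroxamic acid. Compound pre-incubated with urease (1 U/well) at 30 °C for 15 min. Urea (100 mM) was added and incubation continued at 30 °C. Phenol–nitroprusside and alkaline hypochlorite reagents were added, then 50 min at 30 °C. Ammonia was measured by the Weatherburn method, with absorbance change at 630 nm.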

Structure (SMILES)	Ratio IC50
O=[N+]([O-])c1ccc(S(=O)(=O)N/N=C(\c2ccccc2)c2ccc(O)cc2)cc1	10
